Source: PubChem BioAssay
STAT1 act: STAT1 signaling activators, primary screen, cell-based, HTS, luciferase reporter; actives 2.6% (n = 200,000); NIH 3T3 STAT1-luciferase reporter, IFN-gamma, luminescence; 100% = IFN-gamma alone, no compound; activation (% of control), % at 5.5 µM; AID 932, 2007;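 active means activation above the screen-wide mean activation plus 3 SD, cut at about 130% in these data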
NF-kB expr up: activators of NF-kB expression in neurons, primary screen, cell-based, HTS | human neuronal cells, NF-kB reporter expression; stronger effect = higher value | fold change at 12.5 µM | actives 1.6% (n = 190,000) | AID 1239, 2008; in the data active means fold change above about 3.3
FLuc inhib CS: firefly luciferase enzyme inhibitors, primary screen, artefact control for luciferase-based inhibitor screens, biochemical, luminescence, ATPLite. Luciferin 4-monooxygenase (Photinus pyralis), P08659. 10 min. inhibition, % at 10 µM. actives 1.5% (n = 200,000). AID 1006, 2008;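 active means inhibition above about 50% when tested at 10 µM, limit read from the data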
Target sequence (P08659 whole entry, looked up): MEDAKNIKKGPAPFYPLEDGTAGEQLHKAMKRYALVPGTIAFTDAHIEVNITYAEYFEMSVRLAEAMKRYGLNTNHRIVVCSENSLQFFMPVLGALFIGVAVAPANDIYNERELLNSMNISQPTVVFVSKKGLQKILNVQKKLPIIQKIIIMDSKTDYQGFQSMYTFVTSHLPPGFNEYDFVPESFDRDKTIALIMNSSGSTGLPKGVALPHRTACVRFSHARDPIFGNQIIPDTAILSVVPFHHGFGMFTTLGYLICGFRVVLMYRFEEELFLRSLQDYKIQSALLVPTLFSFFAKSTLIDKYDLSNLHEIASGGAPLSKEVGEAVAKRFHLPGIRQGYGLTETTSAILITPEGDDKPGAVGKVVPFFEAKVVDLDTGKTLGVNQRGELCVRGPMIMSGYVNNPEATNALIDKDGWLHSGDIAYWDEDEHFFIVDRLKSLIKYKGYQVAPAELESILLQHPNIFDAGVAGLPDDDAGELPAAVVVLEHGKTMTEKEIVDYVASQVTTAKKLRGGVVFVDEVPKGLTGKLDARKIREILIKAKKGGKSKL
FLuc stim CS: FLuc activators, initial screening, artefact control for FLuc-dependent activation tests, biochemical, ATPlite luminescence. ATPlite luciferase biochemical, 10 min; 0 = ATP-free wells, 1 = DMSO control. AID 1027, 2008. 200,000 tested, under 10 active. Luciferin 4-monooxygenase (Photinus pyralis), P08659. activation factor at 10 µM;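 active means luciferase activation factor, scaled between plate controls, of at least 2 with compound at 10 µM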
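Material: Luciferase/luciferin reagent mix; Doses: test compounds dosed from 2 mM stocks in 100% DMSO; Schedule: 10 min incubation after luciferase reagent addition, room temperature; Measured by: luminescence from luciferase reaction; Read-out: luminescence gain marking luciferase activators.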
APP 5'UTR act: activators of APP 5'UTR luciferase reporter, primary screen, SH-SY5Y cells. SH-SY5Y APP 5'UTR luciferase reporter, luminescence; zero percent = DMSO vehicle wells. activation, % at 2 µM. actives 1% (n = 190,000);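 active means activation above a set limit, based on mean plus 3 SD of controls, cut at about 140% in these data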
STAT1 activ conf: STAT1 signaling activators, confirmation, cell-based, HTS, luciferase reporter. actives 97% (n = 1,200). shares compounds with STAT1 act. NIH 3T3 STAT1-luciferase reporter, IFN-gamma potentiation, luminescence; 100% = IFN-gamma EC80 alone, no compound. activation (% of control), % at 5.7 µM;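 active means activation above a set limit carried over from the earlier primary STAT1 screen, cut at about 140% in these data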
NFkB act STAT1ct: NF-kB reporter activators, TNF-alpha stimulated, counter-screen for STAT1 activator project, cell-based, HEK293T, luciferase luminescence; shares compounds with STAT1 act; 100% = TNF-alpha with vehicle only; activation (% of control), % at 5.7 µM; actives 43% (n = 1,200);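 active means activation above the mean of solvent-only control wells plus 3 SD, set per campaign, cut at about 130% in these data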;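 further: TNF-alpha given at a submaximal dose yielding about 80% of full reporter signal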
STAT3 act STAT1c: STAT3 reporter activation by STAT1 hits, confirmation, counter-screen for STAT1 activator project, U3A cells, luciferase, luminescence; shares compounds with STAT1 act; activation (% of control), % at 5.7 µM; IL-6; cells lack STAT1; 100 = IL-6 alone, no compound effect; actives 46% (n = 1,200);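 active means activation above the solvent-only control well mean plus 3 SD, set per plate batch, cut at about 110% in these data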;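 further: higher means more STAT3 reporter activation so hits are non-selective activators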
Each line names hits and unclear results; the compound was inactive in the other large screens (follow-up assays come after a bar, where shown). A selection: hits, their analogues and other compounds. The true share with any hit is near 4.1%.

COc1ccccc1C(=O)NNC(=O)c1ccc(Cl)cc1	none
Cc1ccc(-c2csc3ncnc(Cl)c23)cc1	none
CC1(C)CC(=NO)CC(C)(C)N1	none
CCCCCC(=O)Nc1cc2[nH]c(=O)cc(COC)c2cc1C	none
CC(=O)Nc1cccc(Oc2ncnc3scc(-c4ccc(C(C)C)cc4)c23)c1	none
Cc1cc(C)cc(NC(=O)NC2CCN(CC(=O)Nc3c(C)cc(C)cc3C)CC2)c1	none (no result: NF-kB expr up, FLuc inhib CS, FLuc stim CS)
Cc1ccc(NC(=O)/C(C#N)=C/c2cccs2)c(C)c1	STAT1 act 160, NF-kB expr up 3.9 | STAT1 activ conf 171 | NFkB act STAT1ct 144 | STAT3 act STAT1c inactive
c1ccc(-c2cc3nccc(-c4ccccn4)n3n2)cc1	STAT1 act 160.5 | STAT1 activ conf 188.2 | NFkB act STAT1ct 135.4 | STAT3 act STAT1c 117.1
Nc1ccc2oc(CCc3ccccc3)nc2c1	STAT1 act 161 | STAT1 activ conf 177 | NFkB act STAT1ct 143 | STAT3 act STAT1c 116
CCOC(=O)c1c(C)[nH]c(N=Nc2ccc(C)cc2)c1C	STAT1 act 154, NF-kB expr up 4.1, APP 5'UTR act 141 | STAT1 activ conf 230 | NFkB act STAT1ct 146 | STAT3 act STAT1c inactive
COc1cc(/C=C2\SC(c3ccc(C)cc3)=NC2=O)cc(OC)c1O	none
O=C(NC(=S)NC1CCSC1=O)c1cccs1 (stereo not drawn)	none
COc1cccc(NC(=O)/C=C/c2ccccc2[N+](=O)[O-])c1	STAT1 act 154, NF-kB expr up 3.6, APP 5'UTR act 138 | STAT1 activ conf 177 | NFkB act STAT1ct 137 | STAT3 act STAT1c 117
O=C(c1cc(-c2ccc(Cl)c(Cl)c2)on1)N1CCCCC1	STAT1 act 159 | STAT1 activ conf 188 | NFkB act STAT1ct 137 | STAT3 act STAT1c 114
CCOC(=O)c1c(C)[nH]c(C(=O)OCCOc2ccccc2C)c1C	STAT1 act 158.8, NF-kB expr up 3.37 | STAT1 activ conf 182.6 | NFkB act STAT1ct inactive | STAT3 act STAT1c 122.6
Cc1nc(NC(=O)c2cccs2)ccc1Br	STAT1 act 161, NF-kB expr up 6.3 | STAT1 activ conf 201 | NFkB act STAT1ct inactive | STAT3 act STAT1c 123
O=C(Oc1ccc(-c2cnc3ccccc3n2)cc1)c1ccco1	STAT1 act 155 | STAT1 activ conf 190 | NFkB act STAT1ct inactive | STAT3 act STAT1c inactive
N#C/C(=C/c1ccc(N2CCOCC2)o1)c1ccc(Br)cc1	none
CC(C)(C)c1ccc(/C=C/C(=O)N2CCCCC2)cc1	STAT1 act 168.7, NF-kB expr up 4.37 | STAT1 activ conf 165.5 | NFkB act STAT1ct 148.7 | STAT3 act STAT1c 127.8
O=C(Nc1ccc(NC(=O)C2CC2)nc1)c1cccs1	none
CCOC(=O)c1c(C)[nH]c(N=Nc2cccc(OC)c2)c1C	STAT1 act 198, APP 5'UTR act 253 | STAT1 activ conf 235 | NFkB act STAT1ct 144 | STAT3 act STAT1c inactive
Nc1nc(-c2ccccc2)nc2sc3c(c12)CCCC3	STAT1 act 191, NF-kB expr up 11, FLuc inhib CS 85, APP 5'UTR act 180 | STAT1 activ conf 249 | NFkB act STAT1ct 136 | STAT3 act STAT1c 139
COc1cc(/C=N/NC(=O)CC2(C)OCCCO2)ccc1OCc1ccccc1	none
CCc1ccc(C(=O)NC(CCSC)C(=O)OC)cc1 (stereo not drawn)	none
